Source: ChEMBL document CHEMBL1811814, “Synthesis and evaluation of indole, pyrazole, chromone and pyrimidine based conjugates for tumor growth inhibitory activities--development of highly efficacious cytotoxic agents” (Eur J Med Chem, 2010)

Tests used:
Assay type in all cases: functional
Set-up in all cases: scale not given: the % may be the effect or the level left
TK-10 = assay: Growth inhibition of human TK10 cells assessed tumor cell growth at 10^-5 M
Summary of the method: (§1)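 Single-dose screen at 10^-5 M across the 60 human tumor cell line panel, run to NCI standards. The value is the percent growth of each cell line in the presence of compound. Compounds active at this dose moved on to five-concentration testing (10^-4 to 10^-8 M).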

[1] = Growth inhibition of human Hs 578T cells assessed tumor cell growth at 10^-5 M
Summary of the method: (§2)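 NCI 60-human-tumor-cell-line panel screen. Each compound was tested at a single concentration of 10^-5 M, and percent growth of tumor cells was recorded for each cell line. Growth inhibition was expressed from these percent-growth values.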

U-251 = assay: Growth inhibition of human U251 cells assessed tumor cell growth at 10^-5 M; summary of the method: as §1
CCRF-CEM = assay: Growth inhibition of human CCRF-CEM cells assessed tumor cell growth at 10^-5 M; summary of the method: as §2
SNB-19 = assay: Growth inhibition of human SNB19 cells assessed tumor cell growth at 10^-5 M; summary of the method: as §1
SK-MEL-28 = assay: Growth inhibition of human SK-MEL-28 cells assessed tumor cell growth at 10^-5 M; summary of the method: as §2
NCI-H226 = assay: Growth inhibition of human NCI-H226 cells assessed tumor cell growth at 10^-5 M; summary of the method: as §2
MDA-MB-435 = assay: Growth inhibition of human MDA-MB-435 cells assessed tumor cell growth at 10^-5 M; summary of the method: as §2
SR = assay: Growth inhibition of human SR cells assessed tumor cell growth at 10^-5 M; summary of the method: as §1
OVCAR-5 = assay: Growth inhibition of human OVCAR5 cells assessed tumor cell growth at 10^-5 M; summary of the method: as §2
LOX IMVI = assay: Growth inhibition of human LOXIMVI cells assessed tumor cell growth at 10^-5 M; summary of the method: as §2
HCT-116 = assay: Growth inhibition of human HCT116 cells assessed tumor cell growth at 10^-5 M; summary of the method: as §2
EKVX = assay: Growth inhibition of human EKVX cells assessed tumor cell growth at 10^-5 M; summary of the method: as §2
KM12 = assay: Growth inhibition of human KM12 cells assessed tumor cell growth at 10^-5 M; summary of the method: as §2
SF-295 = assay: Growth inhibition of human SF295 cells assessed tumor cell growth at 10^-5 M; summary of the method: as §2
PC-3 = assay: Growth inhibition of human PC3 cells assessed tumor cell growth at 10^-5 M; summary of the method: as §2
SF-268 = assay: Growth inhibition of human SF268 cells assessed tumor cell growth at 10^-5 M; summary of the method: as §2
UACC-62 = assay: Growth inhibition of human UACC62 cells assessed tumor cell growth at 10^-5 M; summary of the method: as §1
A549 = assay: Growth inhibition of human A549 cells assessed tumor cell growth at 10^-5 M; summary of the method: as §2
SW-620 = assay: Growth inhibition of human SW620 cells assessed tumor cell growth at 10^-5 M; summary of the method: as §1
K562 = assay: Growth inhibition of human K562 cells assessed tumor cell growth at 10^-5 M; summary of the method: as §2
MOLT-4 = assay: Growth inhibition of human MOLT4 cells assessed tumor cell growth at 10^-5 M; summary of the method: as §2
HL-60(TB) = assay: Growth inhibition of human HL-60(TB) cells assessed tumor cell growth at 10^-5 M
Summary of the method: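 HL-60(TB), part of the 60-line panel, tested at a single concentration of 10^-5 M. The read-out is percent tumor cell growth relative to untreated growth.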

HCC 2998 = assay: Growth inhibition of human HCC2998 cells assessed tumor cell growth at 10^-5 M; summary of the method: as §2
M14 = assay: Growth inhibition of human M14 cells assessed tumor cell growth at 10^-5 M; summary of the method: as §2
SF-539 = assay: Growth inhibition of human SF539 cells assessed tumor cell growth at 10^-5 M; summary of the method: as §2
Malme-3M = assay: Growth inhibition of human MALME-3M cells assessed tumor cell growth at 10^-5 M; summary of the method: as §2
HOP-62 = assay: Growth inhibition of human HOP62 cells assessed tumor cell growth at 10^-5 M; summary of the method: as §2
SK-MEL-5 = assay: Growth inhibition of human SK-MEL-5 cells assessed tumor cell growth at 10^-5 M; summary of the method: as §2
IGROV-1 = assay: Growth inhibition of human IGROV1 cells assessed tumor cell growth at 10^-5 M; summary of the method: as §2
T47D = assay: Growth inhibition of human T47D cells assessed tumor cell growth at 10^-5 M; summary of the method: as §1
SN12C = assay: Growth inhibition of human SN12C cells assessed tumor cell growth at 10^-5 M; summary of the method: as §2
DU-145 = assay: Growth inhibition of human DU145 cells assessed tumor cell growth at 10^-5 M; summary of the method: as §2
MCF7 = assay: Growth inhibition of human MCF7 cells assessed tumor cell growth at 10^-5 M; summary of the method: as §2
BT-549 = assay: Growth inhibition of human BT549 cells assessed tumor cell growth at 10^-5 M; summary of the method: as §2
SNB-75 = assay: Growth inhibition of human SNB75 cells assessed tumor cell growth at 10^-5 M; summary of the method: as §1
A498 = assay: Growth inhibition of human A498 cells assessed tumor cell growth at 10^-5 M; summary of the method: as §2
COLO 205 = assay: Growth inhibition of human COLO205 cells assessed tumor cell growth at 10^-5 M; summary of the method: as §2
SK-OV-3 = assay: Growth inhibition of human SKOV3 cells assessed tumor cell growth at 10^-5 M; summary of the method: as §2
SK-MEL-2 = assay: Growth inhibition of human SK-MEL-2 cells assessed tumor cell growth at 10^-5 M; summary of the method: as §2
OVCAR-4 = assay: Growth inhibition of human OVCAR4 cells assessed tumor cell growth at 10^-5 M; summary of the method: as §2
OVCAR-3 = assay: Growth inhibition of human OVCAR3 cells assessed tumor cell growth at 10^-5 M; summary of the method: as §2
HT-29 = assay: Growth inhibition of human HT-29 cells assessed tumor cell growth at 10^-5 M; summary of the method: as §2
NCI-H522 = assay: Growth inhibition of human NCI-H522 cells assessed tumor cell growth at 10^-5 M; summary of the method: as §2
ACHN = assay: Growth inhibition of human ACHN cells assessed tumor cell growth at 10^-5 M; summary of the method: as §2
NCI-H322M = assay: Growth inhibition of human NCI-H322M cells assessed tumor cell growth at 10^-5 M; summary of the method: as §2
NCI/ADR-RES = assay: Growth inhibition of human NCI/ADR-RES cells assessed tumor cell growth at 10^-5 M; summary of the method: as §2
HCT-15 = assay: Growth inhibition of human HCT15 cells assessed tumor cell growth at 10^-5 M; summary of the method: as §2
RXF 393 = assay: Growth inhibition of human RXF393 cells assessed tumor cell growth at 10^-5 M; summary of the method: as §2
NCI-H23 = assay: Growth inhibition of human NCI-H23 cells assessed tumor cell growth at 10^-5 M; summary of the method: as §2
UACC-257 = assay: Growth inhibition of human UACC257 cells assessed tumor cell growth at 10^-5 M; summary of the method: as §1
[2] = Growth inhibition of human […] cells assessed tumor cell growth at 10^-5 M; summary of the method: as §2
HOP-92 = assay: Growth inhibition of human HOP92 cells assessed tumor cell growth at 10^-5 M; summary of the method: as §2
CAKI-1 = assay: Growth inhibition of human Caki1 cells assessed tumor cell growth at 10^-5 M; summary of the method: as §2
NCI-H460 = assay: Growth inhibition of human NCI-H460 cells assessed tumor cell growth at 10^-5 M; summary of the method: as §2
MDA-MB-468 = assay: Growth inhibition of human MDA-MB-468 cells assessed tumor cell growth at 10^-5 M; summary of the method: as §2
MDA-MB-231 = assay: Growth inhibition of human MDA-MB-231 cells assessed tumor cell growth at 10^-5 M; summary of the method: as §2
UO-31 = assay: Growth inhibition of human UO31 cells assessed tumor cell growth at 10^-5 M; summary of the method: as §1
OVCAR-8 = assay: Growth inhibition of human OVCAR8 cells assessed tumor cell growth at 10^-5 M; summary of the method: as §2
786-0 = assay: Growth inhibition of human 786-0 cells assessed tumor cell growth at 10^-5 M; summary of the method: as §2

Compound `CC1=NN(c2cccc(Cl)c2)C(=O)/C1=C\c1ccccn1` has an Activity (TK-10) of 118.17%, an Activity [1] of 111.76% and an Activity (U-251) of 115.89%. It also gave an Activity (CCRF-CEM) of 32.58%, an Activity (SNB-19) of 111.92% and an Activity (SK-MEL-28) of 128.95%. For the same compound, the Activity (NCI-H226) was 112.86%, the Activity (MDA-MB-435) was 117.42% and the Activity (SR) was 112.11%. The Activity (OVCAR-5) was 116.2%, the Activity (LOX IMVI) was 116.29% and the Activity (HCT-116) was 88.7%. The Activity (EKVX) was 117.01%, the Activity (KM12) was 111.47% and the Activity (SF-295) was 118.39%. It also gave an Activity (PC-3) of 113.15%, an Activity (SF-268) of 100.43% and an Activity (UACC-62) of 101.53%. It also gave an Activity (A549) of 116.18%, an Activity (SW-620) of 116.97% and an Activity (K562) of 102.25%. The Activity (MOLT-4) was 111.67%, the Activity (HL-60(TB)) was 113.01% and the Activity (HCC 2998) was 120.72%. For the same compound, the Activity (M14) was 80.87%, the Activity (SF-539) was 115.91% and the Activity (Malme-3M) was 121.3%. For the same compound, the Activity (HOP-62) was 107.34%, the Activity (SK-MEL-5) was 103.51% and the Activity (IGROV-1) was 103.16%. For the same compound, the Activity (T47D) was 100.29%, the Activity (SN12C) was 91.77% and the Activity (DU-145) was 120.58%. For the same compound, the Activity (MCF7) was 102.77%, the Activity (BT-549) was 111.06% and the Activity (SNB-75) was 103.79%. It also gave an Activity (A498) of 111.6%, an Activity (COLO 205) of 112.21% and an Activity (SK-OV-3) of 113.71%. The Activity (SK-MEL-2) was 112.74%, the Activity (OVCAR-4) was 128.45% and the Activity (OVCAR-3) was 117.75%. The Activity (HT-29) was 114.19%, the Activity (NCI-H522) was 104.42% and the Activity (ACHN) was 103.1%. The Activity (NCI-H322M) was 123.35%, the Activity (NCI/ADR-RES) was 116.87% and the Activity (HCT-15) was 114.26%. The Activity (RXF 393) was 114.31%, the Activity (NCI-H23) was 111.77% and the Activity (UACC-257) was 115.54%. It also gave an Activity [2] of 96.65%, an Activity (HOP-92) of 100.37% and an Activity (CAKI-1) of 98.46%. For the same compound, the Activity (NCI-H460) was 117.15%, the Activity (MDA-MB-468) was 116.6% and the Activity (MDA-MB-231) was 106.88%. For the same compound, the Activity (UO-31) was 81.52%, the Activity (OVCAR-8) was 105.14% and the Activity (786-0) was 113.47%.
